Measured values: ChEMBL document CHEMBL6153131, “Rational Design and Optimization of a Potent IDO1 Proteolysis Targeting Chimera (PROTAC)” (J Med Chem, 2025)
Active and inactive are the calls of the source. The calls are words filed in the database; no cut-off is given here.

How the values were obtained:
[1] = molecular target: T1, Protein cereblon/Indoleamine 2,3-dioxygenase 1 (Homo sapiens, UniProt P14902+Q96SW2); test: PROTAC activity at CRBN/IDO1 in human PC-3 cells assessed as induction of IDO1 degradation pretreated with IFN-gamma for 24 hrs followed by compound addition and measured after 24 hrs by Western blotting analysis; assay type: cell-based; settings: dose 50-100 nM
Summary of the method: (§1)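 Cells had IDO1 induced with IFNγ, then were treated at the indicated concentrations for 24 h. Lines: PDX-6 and PDX-38 adult GBM PDX cells, U87 overexpressing GFP-fused IDO1, PC-3, KNS42, MDA-MB-231, SW-1990 and SKOV-3. Lysates probed for IDO1 and GAPDH by Western blot; representative of 3 separate replicates.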
Target sequence in this assay (P14902 whole entry, looked up, the tested form may be a part): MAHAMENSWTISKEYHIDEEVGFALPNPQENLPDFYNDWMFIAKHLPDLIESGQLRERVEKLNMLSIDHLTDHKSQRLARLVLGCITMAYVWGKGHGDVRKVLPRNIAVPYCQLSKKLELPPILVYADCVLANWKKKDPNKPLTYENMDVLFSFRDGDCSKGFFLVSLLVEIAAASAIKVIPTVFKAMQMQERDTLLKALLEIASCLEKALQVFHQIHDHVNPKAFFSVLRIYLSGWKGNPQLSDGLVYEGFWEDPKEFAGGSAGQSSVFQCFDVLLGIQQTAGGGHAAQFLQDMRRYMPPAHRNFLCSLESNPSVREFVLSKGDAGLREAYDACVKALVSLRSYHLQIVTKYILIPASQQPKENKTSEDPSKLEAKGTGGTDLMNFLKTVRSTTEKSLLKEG
Target sequence in this assay (Q96SW2 whole entry, looked up, the tested form may be a part): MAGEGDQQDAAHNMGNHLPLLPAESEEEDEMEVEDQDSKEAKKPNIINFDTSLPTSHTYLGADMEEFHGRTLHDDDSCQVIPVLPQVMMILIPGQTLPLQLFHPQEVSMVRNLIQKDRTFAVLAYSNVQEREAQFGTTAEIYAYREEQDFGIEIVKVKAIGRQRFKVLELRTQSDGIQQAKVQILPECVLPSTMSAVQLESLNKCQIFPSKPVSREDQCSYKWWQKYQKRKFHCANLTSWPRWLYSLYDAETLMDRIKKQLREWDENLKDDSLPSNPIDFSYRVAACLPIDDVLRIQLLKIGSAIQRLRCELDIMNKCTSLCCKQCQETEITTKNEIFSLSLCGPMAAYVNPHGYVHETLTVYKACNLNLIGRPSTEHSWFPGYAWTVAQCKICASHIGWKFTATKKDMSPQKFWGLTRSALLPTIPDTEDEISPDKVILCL

PDX-38 = test: Inhibition of kynurenine production in human PDX-38 cells pretreated with IFN-gamma for 24 hrs followed by compound addition and measured after 24 hrs by Ehrlich's reagent based analysis; assay type: functional, cell-based; settings: dose 50-100 nM
[2] = molecular target: T1, Protein cereblon/Indoleamine 2,3-dioxygenase 1; test: PROTAC activity at CRBN/IDO1 in human GBM43 cell assessed as induction of IDO1 degradation pretreated with IFN-gamma for 24 hrs followed by compound addition and measured after 24 hrs by Western blot analysis; assay type: cell-based
Summary of the method: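 GBM43 cells treated for 24 h across an extended dose range. IDO1 Western blot, IFN-γ-induced IDO1 normalized to untreated; DC50 from n = 3 independent experiments.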
Target sequence in this assay (P14902 whole entry, the tested form may be a part): as the sequence (P14902 whole entry, looked up, the tested form may be a part) above
Target sequence in this assay (Q96SW2 whole entry, the tested form may be a part): as the sequence (Q96SW2 whole entry, looked up, the tested form may be a part) above

[3] = molecular target: T1, Protein cereblon/Indoleamine 2,3-dioxygenase 1; test: PROTAC activity at CRBN/N-terminal HiBiT-tagged IDO1 (unknown origin) transfected in human U87 cells assessed as induction of IDO1 degradation by measuring maximum efficacy pretreated with IFN-gamma for 24 hrs followed by compound addition and measured after 24 hrs by Nano-Glo HiBiT assay relative to control; assay type: cell-based
Summary of the method: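 U87 cells carrying HiBiT knocked in by CRISPR/Cas9 at the IDO1 N-terminus, treated for 24 h. Degradation read as loss of luminescence. DC50 fitted from the lowest concentration up to maximal degradation, excluding hook-effect points; triplicate mean ± SD.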
Target sequence in this assay (P14902 whole entry, looked up, the tested form may be a part): as the sequence (P14902 whole entry, looked up, the tested form may be a part) above
Target sequence in this assay (Q96SW2 whole entry, looked up, the tested form may be a part): as the sequence (Q96SW2 whole entry, looked up, the tested form may be a part) above

MDA-MB-231 = test: Inhibition of kynurenine production in human MDA-MB-231 cells pretreated with IFN-gamma for 24 hrs followed by compound addition and measured after 24 hrs by Ehrlich's reagent based analysis; assay type: functional, cell-based; settings: dose 50-100 nM
[4] = molecular target: T1, Protein cereblon/Indoleamine 2,3-dioxygenase 1; test: PROTAC activity at CRBN/IDO1 in human U87 cells assessed as induction of IDO1 degradation by measuring remaining activity at 0.1 uM pretreated with IFN-gamma for 24 hrs followed by compound addition and measured after 24 hrs by Western blotting analysis (reference value: 100%); assay type: cell-based
Summary of the method: (§2)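 U87 cells given an extended dose range of PROTAC for 24 h, then Western blot for IDO1. IFNγ-induced IDO1 levels normalised to untreated samples. n = 3 independent experiments; mean ± SEM.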
Target sequence in this assay (P14902 whole entry, looked up, the tested form may be a part): as the sequence (P14902 whole entry, looked up, the tested form may be a part) above
Target sequence in this assay (Q96SW2 whole entry, looked up, the tested form may be a part): as the sequence (Q96SW2 whole entry, looked up, the tested form may be a part) above

U-87MG ATCC = test: Inhibition of kynurenine production in human U87 cells […] and measured after 24 hrs by Ehrlich's reagent based analysis; assay type: functional, cell-based; settings: dose 0.001-10 µM
Summary of the method: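 U87 cells plated, then 24 h later given compound with 50 ng/mL IFN-γ for a total of 24 h. Supernatant kynurenine measured with Ehrlich's reagent; cells without IFN-γ as control; mean ± SEM, Tukey's test.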

[5] = molecular target: T1, Protein cereblon/Indoleamine 2,3-dioxygenase 1; test: PROTAC activity at CRBN/IDO1 in human GBM43 cell assessed as induction of IDO1 degradation at 0.01 uM pretreated with IFN-gamma for 24 hrs followed by compound addition and measured after 24 hrs by Western blotting analysis (reference value: 100%); assay type: cell-based
Summary of the method: (§3)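 GBM43 patient-derived cells given an extended dose range of PROTAC for 24 h. Protein analysed by Western blot for IDO1, and IFNγ-induced IDO1 normalised to untreated samples. n = 3 independent experiments; data as mean ± SEM.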
Target sequence in this assay (P14902 whole entry, looked up, the tested form may be a part): as the sequence (P14902 whole entry, looked up, the tested form may be a part) above
Target sequence in this assay (Q96SW2 whole entry, looked up, the tested form may be a part): as the sequence (Q96SW2 whole entry, looked up, the tested form may be a part) above

[6] = molecular target: T1, Protein cereblon/Indoleamine 2,3-dioxygenase 1; test: PROTAC activity at CRBN/IDO1 in human GBM43 cell assessed as induction of IDO1 degradation at 10 uM pretreated with IFN-gamma for 24 hrs followed by compound addition and measured after 24 hrs by Western blotting analysis (reference value: 100%); assay type: cell-based; summary of the method: as §3
Target sequence in this assay (P14902 whole entry, looked up, the tested form may be a part): as the sequence (P14902 whole entry, looked up, the tested form may be a part) above
Target sequence in this assay (Q96SW2 whole entry, looked up, the tested form may be a part): as the sequence (Q96SW2 whole entry, looked up, the tested form may be a part) above

[7] = molecular target: T1, Protein cereblon/Indoleamine 2,3-dioxygenase 1; test: PROTAC activity at CRBN/IDO1 in human U87 cells assessed as induction of IDO1 degradation at 100 nM pretreated with IFN-gamma for 24 hrs followed by compound addition and measured after 24 hrs in presence of NU223618 by Western blotting analysis; assay type: cell-based
Target sequence in this assay (P14902 whole entry, looked up, the tested form may be a part): as the sequence (P14902 whole entry, looked up, the tested form may be a part) above
Target sequence in this assay (Q96SW2 whole entry, looked up, the tested form may be a part): as the sequence (Q96SW2 whole entry, looked up, the tested form may be a part) above

Kelly [8] = test: Downregulation of ADO protein level in human Kelly cells at 1 uM incubated for 24 hrs by proteomics analysis; assay type: functional, cell-based
[9] = molecular target: T1, Protein cereblon/Indoleamine 2,3-dioxygenase 1; test: PROTAC activity at CRBN/IDO1 in human PDX-38 cells assessed as induction of IDO1 degradation pretreated with IFN-gamma for 24 hrs followed by compound addition and measured after 24 hrs by Western blotting analysis; assay type: cell-based; settings: dose 50-100 nM; summary of the method: as §1
[10] = Half life in female C57BL/6J mouse plasma at 50 mg/kg, ip by LC-MS/MS analysis; assay type: ADME, organism-based
Kelly [11] = test: Downregulation of CDK8 protein level in human Kelly cells at 1 uM incubated for 24 hrs by proteomics analysis; assay type: functional, cell-based
[12] = molecular target: T1, Protein cereblon/Indoleamine 2,3-dioxygenase 1; test: PROTAC activity at CRBN/IDO1 in human U87 cell assessed as induction of IDO1 degradation pretreated with IFN-gamma for 24 hrs followed by compound addition and measured after 24 hrs by Western blot analysis; assay type: cell-based
Summary of the method: (§4)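 IDO1 in U87 cells induced with 50 ng/mL human IFN-γ, then compound given across an extended dose range for 24 h. IDO1 and GAPDH read by Western blot; IDO1 levels normalized to untreated; DC50 from n = 3 independent experiments.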
Target sequence in this assay (P14902 whole entry, the tested form may be a part): as the sequence (P14902 whole entry, looked up, the tested form may be a part) above
Target sequence in this assay (Q96SW2 whole entry, the tested form may be a part): as the sequence (Q96SW2 whole entry, looked up, the tested form may be a part) above

[13] = molecular target: T1, Protein cereblon/Indoleamine 2,3-dioxygenase 1; test: Binding affinity to CRBN/6His-tagged recombinant IDO1 (unknown origin) assessed as ternary complex formation by measuring half life by Biolayer Interferometry assay; assay type: protein assay
[14] = molecular target: T1, Protein cereblon/Indoleamine 2,3-dioxygenase 1; test: PROTAC activity at CRBN/IDO1 in human U87 cells assessed as induction of IDO1 degradation by measuring maximum efficacy at 100 nM pretreated with IFN-gamma for 24 hrs followed by compound addition and measured after 24 hrs by Western blotting analysis relative to control; assay type: cell-based; summary of the method: as §4
[15] = molecular target: T1, Protein cereblon/Indoleamine 2,3-dioxygenase 1; test: PROTAC activity at CRBN/IDO1 in human U87 cells assessed as induction of IDO1 degradation at 50 to 100 nM pretreated with compound for 24 hrs followed by compound washout and measured upto 48 hrs by Western blotting analysis; assay type: cell-based; settings: dose 50-100 nM
Summary of the method: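 U87 cells given a 24 h PROTAC pulse, then cultured without compound for up to 48 h after washout. IDO1 assessed by Western blot.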

[16] = molecular target: T1, Protein cereblon/Indoleamine 2,3-dioxygenase 1; test: PROTAC activity at CRBN/IDO1 in human SK-OV-3 cells assessed as induction of IDO1 degradation pretreated with IFN-gamma for 24 hrs followed by compound addition and measured after 24 hrs by Western blotting analysis; assay type: cell-based; settings: dose 50-100 nM; summary of the method: as §1
[17] = molecular target: T1, Protein cereblon/Indoleamine 2,3-dioxygenase 1; test: PROTAC activity at CRBN/IDO1 in human U87 cells assessed as induction of IDO1 degradation at 100 nM at 1 uM pretreated with IFN-gamma for 24 hrs followed by compound addition and measured after 24 hrs in presence of pomalidomide by Western blotting analysis; assay type: cell-based
[18] = molecular target: Indoleamine 2,3-dioxygenase 1 (Homo sapiens) (UniProt P14902); test: Binding affinity to 6His-tagged recombinant IDO1 (unknown origin) assessed as binary complex formation by measuring half life by Biolayer Interferometry assay
[19] = molecular target: T1, Protein cereblon/Indoleamine 2,3-dioxygenase 1; test: PROTAC activity at CRBN/IDO1 in human U87 cells assessed as induction of IDO1 degradation by measuring remaining activity at 0.3 uM pretreated with IFN-gamma for 24 hrs followed by compound addition and measured after 24 hrs by Western blotting analysis (reference value: 100%); assay type: cell-based; summary of the method: as §2

Sequence of Indoleamine 2,3-dioxygenase 1 (Homo sapiens) (P14902 whole entry, looked up): as the sequence (P14902 whole entry, looked up, the tested form may be a part) above

**Q.** With C[C@@H](C(=O)Nc1cccc(OC2CCN(C(=O)CN3CCC(N4CCN(c5ccc6c(c5)C(=O)N(C5CCC(=O)NC5=O)C6=O)CC4)CC3)CC2)c1)[C@H]1CC[C@@H](c2ccnc3ccc(F)cc32)CC1 (some centres not stated) as the molecule, how does the Activity [1] read?
**A.** The Activity was “Dose-dependent-effect”.

**Q.** And the inhibition (PDX-38)?
**A.** The inhibition was “Dose-dependent-effect”.

**Q.** What about the DC50 [2] of the same molecule?
**A.** Its DC50 is 11.8 nM.

**Q.** What about the Emax [3] of the same molecule?
**A.** Its Emax is 63%.

**Q.** And the inhibition (MDA-MB-231)?
**A.** Its inhibition is “Dose-dependent-effect”.

**Q.** And the Activity [4]?
**A.** The Activity was 12%.

**Q.** And the inhibition (U-87MG ATCC)?
**A.** The inhibition was “Dose-dependent-effect”.

**Q.** What about the Activity [5] of the same molecule?
**A.** Its Activity is 61%.

**Q.** And the Activity [6]?
**A.** The Activity was 87%.

**Q.** And the Activity [7]?
**A.** Its Activity is “inactive”.

**Q.** And the Activity (Kelly [8])?
**A.** Its Activity is “Active”.

**Q.** And the Activity [9]?
**A.** The Activity was “Dose-dependent-effect”.

**Q.** And the half-life [10]?
**A.** Its half-life is 342 min.

**Q.** And the Activity (Kelly [11])?
**A.** The Activity was “Active”.

**Q.** And the DC50 [12]?
**A.** Its DC50 is 7.1 nM.

**Q.** And the T1/2 [13]?
**A.** The T1/2 was 17.3 min.

**Q.** What about the Emax [14] of the same molecule?
**A.** Its Emax is 88%.

**Q.** What about the Activity [15] of the same molecule?
**A.** Its Activity is “Active”.

**Q.** What about the Activity [16] of the same molecule?
**A.** Its Activity is “Dose-dependent-effect”.

**Q.** And the Activity [17]?
**A.** Its Activity is “inactive”.

**Q.** What about the T1/2 [18] of the same molecule?
**A.** Its T1/2 is 0.643 min.

**Q.** And the Activity [19]?
**A.** The Activity was 20%.
